According to ChEMBL document CHEMBL3994644, “Discovery of AAT-008, a novel, potent, and selective prostaglandin EP4 receptor antagonist” (Bioorg Med Chem Lett, 2017):
≈ marks a conversion by molar mass, not a printed value.

Assays:
[1] = Cmax in Sprague-Dawley rat at 1 mg/kg, po; assay type: ADME, organism-based; set-up: dose 1 mg/kg, route oral; details: in vivo
Procedure, shortened: (§1)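 Single 1 mg/kg dose given IV or PO to rats, dogs and monkeys. Plasma pharmacokinetic parameters were derived and reported as mean SD, N = 4.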

[2] = Elimination half life in Sprague-Dawley rat at 1 mg/kg, iv; assay type: ADME, organism-based; details: in vivo, read-out: beta t1/2 (converted); procedure, shortened: as §1
[3] = Oral bioavailability in Beagle dog at 1 mg/kg; assay type: ADME, organism-based, Canis lupus familiaris; details: in vivo; procedure, shortened: as §1
[4] = Oral bioavailability in cynomolgus monkey at 1 mg/kg; assay type: ADME, organism-based, Macaca fascicularis; details: in vivo; procedure, shortened: as §1
[5] = Lipophilicity, log D of the compound at pH 7.4; assay type: physicochemical; details: buffer
[6] = Tmax in Beagle dog at 1 mg/kg, po; assay type: ADME, organism-based, Canis lupus familiaris; details: in vivo; procedure, shortened: as §1
[7] = target: T1, Prostaglandin E2 receptor EP3 subtype (Homo sapiens, UniProt P43115); assay: Antagonist activity at human EP3 receptor
T1 sequence (P43115 whole entry): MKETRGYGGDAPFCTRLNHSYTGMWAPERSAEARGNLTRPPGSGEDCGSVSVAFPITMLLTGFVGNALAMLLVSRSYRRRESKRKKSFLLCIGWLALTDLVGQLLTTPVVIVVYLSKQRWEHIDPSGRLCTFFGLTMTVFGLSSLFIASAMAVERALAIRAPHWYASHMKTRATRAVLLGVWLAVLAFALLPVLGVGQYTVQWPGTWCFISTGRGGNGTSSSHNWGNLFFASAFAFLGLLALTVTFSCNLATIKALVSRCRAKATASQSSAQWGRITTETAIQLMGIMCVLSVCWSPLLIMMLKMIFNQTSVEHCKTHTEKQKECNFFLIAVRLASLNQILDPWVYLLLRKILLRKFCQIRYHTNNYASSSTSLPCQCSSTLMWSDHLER

CYP2C19 = CYP2C19 (Homo sapiens, UniProt P33261); assay: Inhibition of CYP2C19 (unknown origin) at 1 uM relative to control; assay type: ADME
CYP2C19, sequence (P33261 whole entry): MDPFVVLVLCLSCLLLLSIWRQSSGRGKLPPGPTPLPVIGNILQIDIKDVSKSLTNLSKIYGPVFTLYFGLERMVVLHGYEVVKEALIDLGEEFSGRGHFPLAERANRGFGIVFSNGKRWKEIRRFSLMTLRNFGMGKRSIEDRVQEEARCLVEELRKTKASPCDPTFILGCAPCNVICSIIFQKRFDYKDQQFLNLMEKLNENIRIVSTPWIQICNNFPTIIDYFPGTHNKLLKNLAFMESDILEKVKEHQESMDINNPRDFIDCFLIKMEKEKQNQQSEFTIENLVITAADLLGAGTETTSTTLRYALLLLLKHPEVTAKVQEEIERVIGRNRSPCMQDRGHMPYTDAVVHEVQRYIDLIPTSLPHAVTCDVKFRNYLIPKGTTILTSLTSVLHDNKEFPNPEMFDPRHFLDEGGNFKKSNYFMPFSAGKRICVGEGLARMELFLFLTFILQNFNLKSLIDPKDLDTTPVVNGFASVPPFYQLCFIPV
Procedure, shortened: (§2)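 CYP1A, CYP2C9, CYP2C19, CYP2D6 and CYP3A activities were each tested with 1 µM test article. Results are given as percent inhibition of enzyme activity.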

[8] = Elimination half life in cynomolgus monkey at 1 mg/kg, po; assay type: ADME, organism-based, Macaca fascicularis; details: in vivo, read-out: beta t1/2 (converted); procedure, shortened: as §1
[9] = target: Prostaglandin F2-alpha receptor (Homo sapiens, UniProt P43088); assay: Antagonist activity at human FP receptor
Prostaglandin F2-alpha receptor, sequence (P43088 whole entry): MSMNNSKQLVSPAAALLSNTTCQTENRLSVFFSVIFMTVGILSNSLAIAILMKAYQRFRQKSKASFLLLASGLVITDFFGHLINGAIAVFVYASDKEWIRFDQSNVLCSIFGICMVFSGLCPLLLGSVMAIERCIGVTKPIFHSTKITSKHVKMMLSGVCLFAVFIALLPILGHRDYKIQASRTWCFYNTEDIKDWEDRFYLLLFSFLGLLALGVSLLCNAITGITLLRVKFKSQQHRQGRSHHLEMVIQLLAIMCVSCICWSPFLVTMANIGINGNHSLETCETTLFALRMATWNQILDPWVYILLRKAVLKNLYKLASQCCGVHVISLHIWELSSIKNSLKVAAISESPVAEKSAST

[10] = Half life in hepatocytes (unknown origin); assay type: ADME, cell-based, Hepatocyte
[11] = Elimination half life in Beagle dog at 1 mg/kg, iv; assay type: ADME, organism-based, Canis lupus familiaris; details: in vivo, read-out: beta t1/2 (converted); procedure, shortened: as §1
[12] = Elimination half life in Sprague-Dawley rat at 1 mg/kg, po; assay type: ADME, organism-based; details: in vivo, read-out: beta t1/2 (converted); procedure, shortened: as §1
[13] = AUC (0 to infinity) in Beagle dog at 1 mg/kg, iv; assay type: ADME, organism-based, Canis lupus familiaris; set-up: dose 1 mg/kg, time infinity, route intravenous; details: in vivo; procedure, shortened: as §1
[14] = AUC (0 to infinity) in cynomolgus monkey at 1 mg/kg, po; assay type: ADME, organism-based, Macaca fascicularis; set-up: dose 1 mg/kg, time infinity, route oral; details: in vivo; procedure, shortened: as §1
[15] = Volume of distribution at steady state in Sprague-Dawley rat at 1 mg/kg, iv; assay type: ADME, organism-based; details: in vivo, read-out: Vdss
Procedure, shortened: (§3)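 A single intravenous injection at 1 mg/kg was given. Plasma concentration–time data gave total clearance (CL_total, mL/min/kg) and steady-state volume of distribution (Vd_ss, L/kg). Values are mean SD of N = 4 animals per species.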

[16] = Oral bioavailability in Sprague-Dawley rat at 1 mg/kg; assay type: ADME, organism-based; details: in vivo; procedure, shortened: as §1
[17] = target: T2, Prostaglandin E2 receptor EP4 subtype (Rattus norvegicus, UniProt P43114); assay: Antagonist activity at rat recombinant EP4 receptor
T2 sequence (P43114 whole entry): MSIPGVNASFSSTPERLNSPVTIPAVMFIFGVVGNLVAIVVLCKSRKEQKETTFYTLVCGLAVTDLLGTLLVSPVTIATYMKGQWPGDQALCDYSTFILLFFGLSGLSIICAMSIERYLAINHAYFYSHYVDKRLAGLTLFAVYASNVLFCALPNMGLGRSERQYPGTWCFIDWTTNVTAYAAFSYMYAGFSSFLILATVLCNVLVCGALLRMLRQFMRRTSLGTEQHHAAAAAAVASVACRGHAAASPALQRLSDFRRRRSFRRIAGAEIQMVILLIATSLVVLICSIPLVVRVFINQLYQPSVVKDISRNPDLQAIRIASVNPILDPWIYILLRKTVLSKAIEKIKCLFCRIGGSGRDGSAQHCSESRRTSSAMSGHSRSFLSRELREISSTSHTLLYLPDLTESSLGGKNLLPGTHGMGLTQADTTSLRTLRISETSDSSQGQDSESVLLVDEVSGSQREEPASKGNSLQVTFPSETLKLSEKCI

Thromboxane A2 receptor = target: T3, Thromboxane A2 receptor (Homo sapiens, UniProt P21731); assay: Antagonist activity at human platelet TP receptor
T3 sequence (P21731 whole entry): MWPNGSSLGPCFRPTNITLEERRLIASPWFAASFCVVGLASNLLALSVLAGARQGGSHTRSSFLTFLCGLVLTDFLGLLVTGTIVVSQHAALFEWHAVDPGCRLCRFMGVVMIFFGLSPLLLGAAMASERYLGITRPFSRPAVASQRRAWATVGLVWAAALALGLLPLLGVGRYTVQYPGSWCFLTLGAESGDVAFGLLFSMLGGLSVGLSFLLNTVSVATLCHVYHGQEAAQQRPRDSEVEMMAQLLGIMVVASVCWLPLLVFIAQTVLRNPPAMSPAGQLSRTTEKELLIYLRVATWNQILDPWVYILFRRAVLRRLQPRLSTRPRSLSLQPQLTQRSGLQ

[18] = target: Prostaglandin E2 receptor EP4 subtype (Homo sapiens, UniProt P35408); assay: Antagonist activity at human EP4 receptor expressed in HEK293 cells assessed as inhibition of PGE2-induced cAMP level by HTS assay; assay type: functional, cell-based
Prostaglandin E2 receptor EP4 subtype (Homo sapiens, UniProt P35408), sequence (P35408 whole entry): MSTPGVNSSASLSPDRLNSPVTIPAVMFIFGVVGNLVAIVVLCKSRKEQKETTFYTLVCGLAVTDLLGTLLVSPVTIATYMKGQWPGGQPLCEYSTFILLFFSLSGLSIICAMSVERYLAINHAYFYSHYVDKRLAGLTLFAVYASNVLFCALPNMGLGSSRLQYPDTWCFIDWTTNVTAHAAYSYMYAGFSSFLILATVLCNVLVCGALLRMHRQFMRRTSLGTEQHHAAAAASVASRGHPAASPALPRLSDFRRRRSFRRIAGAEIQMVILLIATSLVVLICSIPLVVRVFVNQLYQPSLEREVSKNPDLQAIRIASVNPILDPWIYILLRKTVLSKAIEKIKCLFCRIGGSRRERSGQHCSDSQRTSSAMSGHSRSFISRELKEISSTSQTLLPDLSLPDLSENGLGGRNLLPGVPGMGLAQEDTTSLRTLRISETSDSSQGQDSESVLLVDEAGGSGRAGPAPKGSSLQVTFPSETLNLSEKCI

[19] = Total clearance in cynomolgus monkey at 1 mg/kg, iv; assay type: ADME, organism-based, Macaca fascicularis; details: in vivo; procedure, shortened: as §3
[20] = Lipophilicity, log D of the compound at pH 1.2; assay type: physicochemical; details: buffer
[21] = Cmax in Beagle dog at 1 mg/kg, po; assay type: ADME, organism-based, Canis lupus familiaris; set-up: dose 1 mg/kg, route oral; details: in vivo; procedure, shortened: as §1
[22] = AUC (0 to infinity) in Beagle dog at 1 mg/kg, po; assay type: ADME, organism-based, Canis lupus familiaris; set-up: dose 1 mg/kg, time infinity, route oral; details: in vivo; procedure, shortened: as §1
CYP3A = assay: Inhibition of CYP3A (unknown origin) at 1 uM relative to control; assay type: ADME; details: human; procedure, shortened: as §2
[23] = AUC (0 to infinity) in Sprague-Dawley rat at 1 mg/kg, po; assay type: ADME, organism-based; set-up: dose 1 mg/kg, route oral, time infinity; details: in vivo; procedure, shortened: as §1
[24] = target: T2, Prostaglandin E2 receptor EP4 subtype; assay: Antagonist activity at rat recombinant EP4 receptor assessed as inhibition of PGE2-induced cAMP level by cell based assay; assay type: functional; details: read-out: pA2 (converted)
Procedure, shortened: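 Functional antagonism was measured as inhibition of PGE2-induced cAMP in cells transfected with rodent EP4 (mouse or rat). The value is expressed as pA2.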

[25] = Tmax in Sprague-Dawley rat at 1 mg/kg, po; assay type: ADME, organism-based; details: in vivo
Procedure, shortened: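 Oral administration of the compound; Tmax is from plasma concentration–time profiles. Values are mean SD of N = 4 animals per species.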

[26] = AUC (0 to infinity) in Sprague-Dawley rat at 1 mg/kg, iv; assay type: ADME, organism-based; set-up: dose 1 mg/kg, route intravenous, time infinity; details: in vivo; procedure, shortened: as §1
Rattus norvegicus [27] = assay: Analgesic activity in po dosed rat assessed as inhibition of carrageenan-induced mechanical hyperalgesia measured at 1 hr post dose; assay type: functional
Procedure, shortened: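 Rats dosed orally. Mechanical hyperalgesia was induced with carrageenan and assessed 1 h post dose. The value is the minimum effective dose (MED, mg/kg PO).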

CYP2C9 = CYP2C9 (Homo sapiens, UniProt P11712); assay: Inhibition of CYP2C9 (unknown origin) at 1 uM relative to control; assay type: ADME; procedure, shortened: as §2
CYP2C9, sequence (P11712 whole entry): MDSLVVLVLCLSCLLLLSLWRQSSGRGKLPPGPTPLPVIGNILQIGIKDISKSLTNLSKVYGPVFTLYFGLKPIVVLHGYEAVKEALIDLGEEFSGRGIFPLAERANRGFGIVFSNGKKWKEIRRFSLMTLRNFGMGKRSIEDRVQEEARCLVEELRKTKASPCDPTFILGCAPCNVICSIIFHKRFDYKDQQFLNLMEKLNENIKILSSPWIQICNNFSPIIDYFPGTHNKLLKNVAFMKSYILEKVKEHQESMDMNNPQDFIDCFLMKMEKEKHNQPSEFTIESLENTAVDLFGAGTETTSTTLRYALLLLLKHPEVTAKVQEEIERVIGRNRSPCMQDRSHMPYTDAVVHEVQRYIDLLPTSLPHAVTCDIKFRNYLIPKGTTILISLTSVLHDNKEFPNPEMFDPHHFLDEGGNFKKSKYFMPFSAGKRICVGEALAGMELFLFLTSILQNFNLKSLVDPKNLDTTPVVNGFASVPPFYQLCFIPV

[28] = Elimination half life in cynomolgus monkey at 1 mg/kg, iv; assay type: ADME, organism-based, Macaca fascicularis; details: in vivo, read-out: beta t1/2 (converted); procedure, shortened: as §1
[29] = Volume of distribution at steady state in Beagle dog at 1 mg/kg, iv; assay type: ADME, organism-based, Canis lupus familiaris; details: in vivo, read-out: Vdss; procedure, shortened: as §3
Rattus norvegicus [30] = assay: Analgesic activity in po dosed rat model of chronic inflammatory pain assessed as inhibition of CFA-induced weight bearing deficit; assay type: functional
Procedure, shortened: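 Chronic inflammatory pain was modelled in rats with CFA and read out as weight bearing deficit after oral dosing. The value is the minimum effective dose (MED, mg/kg PO).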

[31] = Solubility of the compound in pH 6.5 PBS; assay type: physicochemical
[32] = Total clearance in Sprague-Dawley rat at 1 mg/kg, iv; assay type: ADME, organism-based; details: in vivo; procedure, shortened: as §3
CYP1A = assay: Inhibition of CYP1A (unknown origin) at 1 uM relative to control; assay type: ADME; details: human; procedure, shortened: as §2

Cmax [1]: 994 ng/mL | half-life [2]: 4.59 h | bioavailability [3]: 80.6% | bioavailability [4]: 73.3% | logD [5]: 0.7 | Tmax [6]: 0.438 h | IC50 [7]: > 20000 nM | Ki [7]: > 6000 nM | inhibition at 1 µM (CYP2C19): < 5% | half-life [8]: 21.9 h | Ki [9]: > 6000 nM | half-life [10]: > 6 h | half-life [11]: 8.43 h | half-life [12]: 3.71 h | AUC(0-inf) [13]: 7490 ng·h/mL | AUC(0-inf) [14]: 2460 ng·h/mL | Vd [15]: 0.593 L/kg | bioavailability [16]: 73.6% | Ki [17]: 6.1 nM | Ki (Thromboxane A2 receptor): > 6000 nM | A2 [18]: 1.1 nM | IC50 [18]: 16.3 nM | Kb ([18]; read-out: pA2 (converted)): 1.07 nM | clearance [19]: 5.31 mL/min/kg | logD [20]: 3.8 | Cmax [21]: 1450 ng/mL | AUC(0-inf) [22]: 6080 ng·h/mL | inhibition at 1 µM (CYP3A): < 5% | AUC(0-inf) [23]: 7090 ng·h/mL | Kb [24]: 4.57 nM | Tmax [25]: 0.75 h | AUC(0-inf) [26]: 9620 ng·h/mL | inhibition at 1 µM (CYP2C9): < 5% | half-life [28]: 14.5 h | Vd [29]: 1.21 L/kg | solubility [31]: 73 µg/mL (≈ 176 µM) | clearance [32]: 1.75 mL/min/kg | inhibition at 1 µM (CYP1A): < 5%
Structure (SMILES): C[C@H](NC(=O)c1cc(Cl)cnc1Oc1cccc(F)c1)c1ccc(C(=O)O)cc1
inhibition (Rattus norvegicus [27]): Dose-dependent effect | minimal effective dose (Rattus norvegicus [27]; read-out: MED): 1 mg/kg | inhibition (Rattus norvegicus [30]): Dose-dependent effect | minimal effective dose (Rattus norvegicus [30]; read-out: MED): 1 mg/kg
